Screening data as filed in PubChem.
Pf Dd2 growth: blocks growth of Plasmodium falciparum Dd2 parasites; P. falciparum Dd2 growth, SYBR Green, 72 h; hits give low values; activity change, % at 10 µM; AID 1159554; 94,000 tested, 2.3% active; in the data active = activity change below about -80%; inconclusive = no clear call, values can overlap the other calls
KDM4C inh: KDM4C (human) demethylase inhibition | GST-KDM4C 2-372, H3K9me3 peptide, LANCE TR-FRET | 96,000 tested, 0.15% active | Q9H3R0 | inhibition, % at 12.5 µM;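 active = mean replicate inhibition above about 25%, with at least 55% of replicates also reaching it, limit read from the data, passing the limit was not always enough; inconclusive = only one of those two conditions met; inactive = neither condition met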
Target sequence (Q9H3R0 2-372 limits assumed): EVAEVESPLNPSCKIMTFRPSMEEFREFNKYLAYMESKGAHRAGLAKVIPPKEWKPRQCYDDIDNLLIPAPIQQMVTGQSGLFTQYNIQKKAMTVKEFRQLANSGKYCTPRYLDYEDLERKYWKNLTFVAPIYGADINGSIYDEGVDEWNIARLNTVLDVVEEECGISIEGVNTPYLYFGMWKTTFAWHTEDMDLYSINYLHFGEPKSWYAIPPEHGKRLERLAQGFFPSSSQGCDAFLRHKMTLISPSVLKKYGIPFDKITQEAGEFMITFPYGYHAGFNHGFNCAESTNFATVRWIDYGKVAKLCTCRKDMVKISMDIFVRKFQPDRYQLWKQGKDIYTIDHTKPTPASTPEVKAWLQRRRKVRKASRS
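Test system – GST-tagged GASC-1 (JMJD2C) catalytic fragment, aa 2-372 · Medium – HEPES buffer, pH 7.5, plus ascorbate · Reagent – H3K9me3 peptide with Fe(II)/2OG · Compound – one test concentration per compound · Timing – 30 min reaction, 60 min detection, RT · Technique – TR-FRET with Eu antibody and ULight streptavidin, EDTA stop · Read-out basis – inhibition from TR-FRET ratio decrease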
IDH1 R132H inh: inhibitors of human IDH1 R132H; O75874; AID 624101; 70,000 tested, 0.18% active; IDH1 R132H reductase, diaphorase/resazurin fluorescence, 60 min; inhibition, % at 10 µM; in the data active = inhibition above about 34%; inconclusive = no clear call, values can overlap the other calls; inactive = below about 11%
A number is an active result; 0 = inactive; ? = inconclusive; - = not tested or not shown. Only a selection was taken, and hits are over-represented in it overall.

SMILES	Pf Dd2 growth	KDM4C inh	IDH1 R132H inh
COc1ccc(S(=O)(=O)N(C)C[C@@H]2Oc3ccc(NS(=O)(=O)c4ccc(C)cc4)cc3CC(=O)N([C@H](C)CO)C[C@@H]2C)cc1	0	0	-
O=C(NCC[C@@H]1CC[C@H](NC(=O)C2CC2)[C@@H](CO)O1)Nc1ccc(Cl)cc1	-	0	0
CCCC(=O)N1C[C@H]2[C@@H](c3ccccc31)[C@@H](CO)N2C(=O)Nc1ccc(F)cc1	0	0	-
Cc1ccccc1S(=O)(=O)N1C[C@@H]2N[C@H](C1)C2c1ccc(-c2ccc(C(=O)N(C)C)cc2)cc1 (stereo not given in full)	0	0	-
C[C@@H]1CCCCO[C@H](CN(C)C(=O)Nc2ccc(C(F)(F)F)cc2)[C@@H](C)CN([C@H](C)CO)C(=O)c2cc(NC(=O)C3CCCCC3)ccc2O1	-83.7	0	-
Cc1ccc(S(=O)(=O)N(C)C[C@@H]2Oc3ccc(N(C)C)cc3CC(=O)N([C@@H](C)CO)C[C@@H]2C)cc1	0	0	0
COc1ccc(NC(=O)N(C)C[C@H]2Oc3ncc(-c4cccnc4)cc3C(=O)N([C@H](C)CO)C[C@@H]2C)cc1	-83	0	0
O=C(CC1CC1)Nc1ccc2c(c1)[C@@H]1C[C@H](CC(=O)NC3CCCC3)O[C@H](CO)[C@@H]1O2	0	0	0
Cc1ccc(S(=O)(=O)N(C)C[C@H]2OCCCC[C@H](C)Oc3ccc(NC(=O)Nc4ccc5c(c4)OCO5)cc3C(=O)N([C@@H](C)CO)C[C@@H]2C)cc1	0	0	0
CN(C)CC#Cc1ccc([C@H]2[C@H](CO)N3C(=O)CN(C(=O)Cc4cccnc4)C[C@@H]23)cc1	0	0	-
C[C@H]1CN([C@@H](C)CO)C(=O)Cc2cc(NS(=O)(=O)c3cn(C)cn3)ccc2O[C@H]1CN(C)S(=O)(=O)c1ccc(Cl)cc1	0	0	0
Cc1ccc(-n2c(C)nnc2SCC(=O)Nc2ccc(Cl)cc2Cl)cc1	-	-	0
COc1cccc(C#Cc2ccc([C@H]3[C@@H](CO)N4C(=O)CN(C(=O)c5ccccc5)C[C@H]34)cc2)c1	-89	0	-
C[C@@H]1CN([C@@H](C)CO)C(=O)c2cc(-c3cccc(F)c3)cnc2O[C@@H]1CN(C)C(=O)c1cccc(F)c1	0	0	-
COCC#Cc1ccc2c(c1)O[C@@H](CN(C)Cc1cccnc1)[C@@H](C)CN([C@@H](C)CO)S2(=O)=O	0	44	65
CO[C@H]1CN(C)C(=O)c2ccc(NC(=O)Nc3c(C)noc3C)cc2OC[C@H](C)N(CC2CC2)C[C@H]1C	0	0	0
COc1ccc(CN(C)C[C@@H]2OCCCC[C@H](C)Oc3ccc(NC(=O)C4CCCCC4)cc3C(=O)N([C@H](C)CO)C[C@@H]2C)cc1	0	0	0
C[C@@H]1CCCCO[C@@H](CN(C)S(=O)(=O)c2ccc(Cl)cc2)[C@@H](C)CN([C@H](C)CO)C(=O)c2cc(NC(=O)CCCCCC(=O)Nc3ccccc3N)ccc2O1	0	0	0
COc1ccc(CN(C)C[C@@H]2OCCCC[C@@H](C)Oc3ccc(NC(=O)NC(C)C)cc3C(=O)N([C@H](C)CO)C[C@@H]2C)cc1	-	0	0
CCCN(C)C[C@H]1OCCCC[C@@H](C)Oc2ccc(NS(=O)(=O)c3ccc(F)cc3)cc2C(=O)N([C@H](C)CO)C[C@@H]1C	0	0	-
C[C@H]1CN([C@@H](C)CO)C(=O)c2cccc(NC(=O)Nc3ccccc3)c2O[C@H]1CN(C)C(=O)NC1CCCCC1	0	0	0
CN1c2ccc(-c3ccccc3)cc2[C@H]2[C@H](CCN2S(=O)(=O)c2ccccc2F)[C@H]1CO	0	0	-
C[C@@H](NC(=O)/C(C#N)=C\c1ccc(O)c(O)c1)c1ccccc1	-	-	0
CCCNC(=O)C[C@H]1C[C@H]2c3cc(N(C)C)ccc3O[C@H]2[C@H](CO)O1	0	49	-
C[C@H]1CCCCO[C@H](CN(C)C(=O)Nc2ccc(C(F)(F)F)cc2)[C@@H](C)CN([C@@H](C)CO)C(=O)c2cc(NC(=O)Nc3ccc(C(F)(F)F)cc3)ccc2O1	0	0	-
SMILES	Pf Dd2 growth	KDM4C inh	IDH1 R132H inh
COc1ccc(S(=O)(=O)Nc2ccc3c(c2)[C@H]2C[C@@H](CC(=O)NCC4CC4)O[C@@H](CO)[C@H]2O3)cc1	0	0	0
O=C(Nc1ccccc1C(=O)O)c1cccc(S(=O)(=O)Nc2ccccc2Cl)c1	-	-	0
COc1ccc(C#Cc2ccc3c(c2)O[C@@H](CN(C)S(=O)(=O)c2ccccc2F)[C@@H](C)CN([C@@H](C)CO)S3(=O)=O)cc1	-90	0	0
C[C@H]1CN([C@@H](C)CO)C(=O)c2cc(NC(=O)Cc3cn(C)c4ccccc34)ccc2O[C@H]1CN(C)CC1CC1	0	0	0
CCCC#Cc1ccc2c(c1)O[C@H](CN(C)Cc1cccnc1)[C@H](C)CN([C@H](C)CO)S2(=O)=O	0	0	0
COc1cccc(NC(=O)N2CC(=O)N3[C@H](C2)[C@H](c2ccc(C#CCC4CCCC4)cc2)[C@@H]3CO)c1	0	0	-
CCCN1C[C@H](C)[C@H](OC)CN(C)C(=O)c2ccc(NC(=O)c3cccc(F)c3)cc2OC[C@H]1C	0	0	0
COc1ccc(C#Cc2cnc3c(c2)C(=O)N([C@@H](C)CO)C[C@@H](C)[C@@H](CN(C)CC2CCCC2)O3)cc1	0	0	-
C[C@@H]1CN([C@@H](C)CO)C(=O)Cc2cc(NC(=O)Nc3ccc(F)cc3)ccc2O[C@H]1CN(C)CC1CCCCC1	-88.7	?	0
C[C@@H]1CN([C@@H](C)CO)C(=O)c2cccc(NC(=O)NC3CCCCC3)c2O[C@H]1CN(C)Cc1ccc(Cl)c(Cl)c1	0	0	-
C/C=C(\C)C(=O)OC(C)(C)C1Cc2cc3ccc(=O)oc3cc2O1 (stereo not given)	-	-	0
COc1ccccc1-c1cnc2c(c1)C(=O)N([C@H](C)CO)C[C@@H](C)[C@H](CN(C)C)O2	0	32.7	0
CCCN1C[C@@H](C)[C@H](OC)CN(C)C(=O)c2ccc(NC(=O)c3cccc(F)c3)cc2OC[C@H]1C	-87	0	0
CCCNC(=O)C[C@H]1C[C@@H]2c3cc(N(C)C)ccc3O[C@@H]2[C@@H](CO)O1	0	31	0
C[C@@H]1CN([C@H](C)CO)C(=O)c2cc(C3=CCCC3)cnc2O[C@H]1CN(C)C(=O)C1CCC1	0	0	0
C[C@@H]1CN([C@@H](C)CO)C(=O)c2cc(NC(=O)c3ccccc3)ccc2O[C@@H](C)CCCCO[C@H]1CN(C)Cc1ccccc1	-84.8	0	-
CC(C)NC(=O)N(C)C[C@@H]1OCCCC[C@@H](C)Oc2ccc(NC(=O)CCCN(C)C)cc2C(=O)N([C@H](C)CO)C[C@@H]1C	0	-	0
COCC(=O)N1[C@@H](C#N)[C@H](c2ccc(C#CCC3CCCC3)cc2)[C@@H]1CO	0	0	-
CO[C@@H]1CN(C)C(=O)c2cc(NC(=O)Nc3ccc(C(F)(F)F)cc3)ccc2OC[C@@H](C)NC[C@@H]1C	-81	0	0
